What was measured:
CaM [1] = experiment: CaM binding to DHs by isothermal titration calorimetry; conditions: for Heat enthalpy change relative to DH665-719: fold of DH665-719 enthalpy
CaM [2] = experiment: CaM interaction by size-exclusion chromatography; type: binding
Procedure, shortened: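 HPLC size-exclusion used a Shodex KW802.5 column at 1.0 mL/min with 280 nm detection. Buffer was Tris, pH 7.5, with 0.2 M NaCl (range 0.2–0.5 M) plus 2 mM Ca²⁺ or 1 mM EDTA. Samples were filtered through 0.45 μm. MBP-DH constructs, alone or mixed with CaM or Dansyl-CaM, were compared with BSA. Collected fractions were assayed for Dansyl fluorescence.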

[3] = Size-exclusion chromatography, oligomeric states; type: physicochemical
Procedure, shortened: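 HPLC gel filtration of amylose-purified MBP-fused NOX5 dehydrogenase domain, run against CaM and BSA references. Column equilibrated in Tris pH 7.5 (50 mM per figure legends, 20 mM per methods) with 0.2 M NaCl (0.2–0.5 M range), plus 2 mM Ca²⁺ or 1 mM EDTA. Runs at 1.0 mL/min with 280 nm detection. 2 M urea added to partially dissociate oligomers. Species assigned by elution time.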

Dynamic light scattering = type: physicochemical
Procedure, shortened: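 DLS was run on a DynaPro NanoStar. Samples at 1 mg/mL in 50 mM Tris, pH 7.5, were filtered through 0.45 then 0.1 μm and equilibrated 2 min at 25 °C. Acquisition was 5 s, with minimum peak intensity 1% and correlation cut-offs of 0.5 and 100,000 μs. Ten autocorrelation functions were averaged and fitted to decaying exponentials for the diffusion coefficient. Rh was calculated assuming spheres.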

[4] = Solubility of DH proteins in bacterial expression; type: physicochemical; conditions: E. coli expression
[5] = 1 mg/mL, 50 mM Tris, pH 7.5, 25 °C

B1: DH605-719: MBP-fused truncated Nox5 dehydrogenase domain residues 605–719, contains REFBD and CMBD sequences (protein)
chain: SLLTKLEMDQAEEAQYGRFLELHMYMTSALGKNDMKAIGLQMALDLLANKEKKDSITGLQTRTQPGRPDWSKVFQKVAAEKKGKVQVFFCGSPALAKVLKGHCEKFGFRFFQENF
modifications: left off: MBP, N-terminal, kept
Stoichiometry nCaM/DH, ITC at high DH concentration (CaM [1]; CaM into 20–50 μM DH, Ca^2+, low value attributed to DH degradation): lower than 1
Heat enthalpy change relative to DH665-719 (CaM [1]): approximately double

B2: DH584-719: MBP-fused truncated Nox5 dehydrogenase domain residues 584–719 (56 kDa) (protein)
chain: KLHKVDFIWINRDQRSFEWFVSLLTKLEMDQAEEAQYGRFLELHMYMTSALGKNDMKAIGLQMALDLLANKEKKDSITGLQTRTQPGRPDWSKVFQKVAAEKKGKVQVFFCGSPALAKVLKGHCEKFGFRFFQENF
modifications: left off: MBP, N-terminal, kept
Effect of CaM on DH oligomer (CaM [2]; CaM binding, Ca^2+): the dimer disappeared
SEC elution time, major peak ([3]; 50 mM Tris, pH 7.5, 0.2 M NaCl): 6.7 min
SEC elution time, very minor peak (monomer) ([3]; 50 mM Tris, pH 7.5, 0.2 M NaCl): ~9.5 min
SEC elution time, monomer, 2 M urea ([3]; 2 M urea, 50 mM Tris, pH 7.5, 0.2 M NaCl, Species 1): 9.52 min
SEC elution time, dimer, 2 M urea ([3]; 2 M urea, 50 mM Tris, pH 7.5, 0.2 M NaCl, Species 2): 8.02 min
SEC elution time, trimer, 2 M urea ([3]; 2 M urea, 50 mM Tris, pH 7.5, 0.2 M NaCl, Species 3 (∼168 kDa)): 7.25 min
SEC elution time, tetramer, 2 M urea ([3]; 2 M urea, 50 mM Tris, pH 7.5, 0.2 M NaCl, Species 4 (∼224 kDa)): 6.71 min
Dominant oligomer, high ionic strength ([3]; >0.25 M NaCl): favors trimer formation
Effect of DTT and Ca^2+ on HPLC profile ([3]; reducing agent DTT and Ca^2+ ions): did not affect its HPLC profile
Heat enthalpy change relative to DH665-719 (CaM [1]): approximately double
Decay of autocorrelation function (Dynamic light scattering; [5]): > 100 μs
Hydrodynamic radius (Rh) (Dynamic light scattering; [5]): 8.3 nm
Poly-distribution (%pd) (Dynamic light scattering; [5]): 42.5%
Estimated average molecular weight (DLS) (Dynamic light scattering; Raleigh sphere assumption, qualitative): ~450 kDa

B3: DH528-719: MBP-fused truncated Nox5 dehydrogenase domain residues 528–719 (∼62 kDa) (protein)
chain: PTRRIFASEHAVLIGAGIGITPFASILQSIMYRHQKRKHTCPSCQHSWIEGVQDNMKLHKVDFIWINRDQRSFEWFVSLLTKLEMDQAEEAQYGRFLELHMYMTSALGKNDMKAIGLQMALDLLANKEKKDSITGLQTRTQPGRPDWSKVFQKVAAEKKGKVQVFFCGSPALAKVLKGHCEKFGFRFFQENF
modifications: left off: MBP, N-terminal, kept
Solubility [4]: most soluble
Share of D-CaM in DH fractions (CaM [2]; equal amounts of D-CaM and DH528-719, Ca^2+): approximately half
Stoichiometry, ITC CaM/DH (CaM [1]; CaM (titrant) into DH (near 2 μM), 50 mM Tris, pH 7.5, 2 mM Ca^2+, 25 °C, MBP-fused DH): 1.18 ± 0.05
Heat enthalpy change relative to DH665-719 (CaM [1]): approximately double

— paper PMC8777244 (Biochemistry and Biophysics Reports, 2022)
